The source made the active and inactive calls. The calls are words filed in the database; no cut-off is given here.

The target of series [1] is T1, Nuclear factor erythroid 2-related factor 2 (Homo sapiens) (UniProt Q16236).
T1 sequence (whole entry): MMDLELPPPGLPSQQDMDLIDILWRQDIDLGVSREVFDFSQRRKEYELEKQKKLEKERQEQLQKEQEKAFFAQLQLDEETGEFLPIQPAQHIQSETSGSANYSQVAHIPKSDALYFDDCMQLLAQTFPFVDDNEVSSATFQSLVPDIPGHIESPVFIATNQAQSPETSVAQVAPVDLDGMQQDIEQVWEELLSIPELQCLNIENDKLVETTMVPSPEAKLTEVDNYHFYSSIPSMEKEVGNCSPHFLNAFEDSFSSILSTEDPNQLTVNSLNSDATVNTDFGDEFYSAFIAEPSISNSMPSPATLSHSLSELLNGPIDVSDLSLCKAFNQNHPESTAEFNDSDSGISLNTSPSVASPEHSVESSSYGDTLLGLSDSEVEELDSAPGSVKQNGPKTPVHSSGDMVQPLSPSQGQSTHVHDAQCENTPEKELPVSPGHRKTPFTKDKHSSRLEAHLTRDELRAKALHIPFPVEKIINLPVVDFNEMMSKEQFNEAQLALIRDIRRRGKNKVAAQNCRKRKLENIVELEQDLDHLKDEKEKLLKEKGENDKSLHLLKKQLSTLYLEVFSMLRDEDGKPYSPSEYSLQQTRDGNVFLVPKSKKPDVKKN
Nature of the series: Activation of Nrf2 in human HepG2-ARE-C8 cells assessed as induction of ARE-mediated luciferase activity at 40 uM after 24 hrs by luciferase reporter gene assay relative to control. The series is classed as cell-based. The method in brief: (§1)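 HepG2-ARE-C8 cells stably carrying ARE-luciferase, grown in DMEM with 10% FBS at 37 °C and 5% CO2. Seeded at 5 × 10^4 cells/well, left overnight, then given compound diluted from a 10 mM DMSO stock for 24 h. Cells lysed and luciferase read as RLU. Inductivity = (RLUtest − RLUblank)/(RLUcontrol − RLUblank), with DMSO as control. Mean ± SEM of three experiments.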
(In general: In a reporter assay the amount or activity of a reporter protein is the signal.)

For series [2], the system named is Mus musculus. As to the kind of experiment: In vivo activation of Nrf2 in APAP-induced liver injury in C57BL/6 mouse assessed as increase in GCLM mRNA expression level administered ip for 7 consecutive days followed by APAP challenge 1 hr post last compound dose and measured after 24 hrs by qRT-PCR analysis. Format: functional, organism-based. The method in brief: (§2)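 Female C57BL/6 mice (20–25 g, n = 10/group) received 10, 50 or 100 mg/kg/day ip in saline for 7 days. One hour after the last dose they received APAP 300 mg/kg in saline. Killed 24 h later. Serum ALT/AST by kit. Liver homogenates (pH 7.0 phosphate) used for GSH (A420, μmol/g protein), GST (A412, U/mg protein) and SOD. Liver also analyzed by western blot (β-actin normalized), qRT-PCR (GAPDH normalized) and H&E.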
(Real-time PCR tracks product formation cycle by cycle.)

In series [3] the target is T1, Nuclear factor erythroid 2-related factor 2 (Homo sapiens). As to the kind of experiment: Activation of Nrf2 in human HepG2-ARE-C8 cells assessed as induction of ARE-mediated luciferase activity at 0.1 uM after 24 hrs by luciferase reporter gene assay relative to control. Format: cell-based. The method in brief: as §1
In series [4] the test system is Mus musculus. Nature of the series: Hepatoprotective activity against APAP-induced liver injury in C57BL/6 mouse assessed as increase in SOD levels administered ip for 7 consecutive days followed by APAP challenge 1 hr post last compound dose and measured after 24 hrs by NBT assay. Format: functional, organism-based. The method in brief:
as §2

For series [5], the target named is T1, Nuclear factor erythroid 2-related factor 2 (Homo sapiens). Nature of the series: Activation of Nrf2 in human HepG2-ARE-C8 cells assessed as induction of ARE-mediated luciferase activity at 0.01 uM after 24 hrs by luciferase reporter gene assay relative to control. Format: cell-based. The method in brief: as §1
For series [6], the system named is Mus musculus. As to the kind of experiment: In vivo activation of Nrf2 in APAP-induced liver injury in C57BL/6 mouse assessed as increase in HO-1 protein expression level at 10 to 100 mg/kg, ip administered for 7 consecutive days followed by APAP challenge 1 hr post last compound dose and measured after 24 hrs by Western blot analysis. The series is classed as functional, organism-based. An outline of the steps:
as §2
(A western blot detects proteins with antibodies after separation by electrophoresis.)

Series [7] deals with L02. Nature of the series: Hepatoprotective activity against APAP-induced cell injury in human LO2 cells assessed as increase in cell viability at 20 uM pretreated for 24 hrs followed by APAP treatment measured after 24 hrs by MTT assay. Format: functional. An outline of the steps: (§3)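 LO2 cells plated for 12 h and pretreated for 24 h with 5, 10 or 20 μM compound. One arm was first transfected with 50 nM Nrf2 siRNA before receiving 20 μM compound. Medium then replaced with medium containing 8 mM APAP for 24 h. Viability by MTT at A570. Mean ± SD of three experiments.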

The target of series [8] is T1, Nuclear factor erythroid 2-related factor 2 (Homo sapiens). As to the kind of experiment: Activation of Nrf2 in human LO2 cells cotreated with Nrf2 siRNA assessed as increase in Nrf2 mRNA expression level at 20 uM by qRT-PCR analysis. Format: cell-based. An outline of the steps: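 LO2 cells plated at 7 × 10^5 per 60 mm dish and transfected with 50 nM Nrf2 siRNA (scrambled siRNA as control). After 24 h, fresh medium was added and cells grown a further 48 h. Then 20 μM compound for 12 h. Nrf2, NQO1, GCLM and HO-1 mRNA measured by qRT-PCR, normalized to GAPDH, as fold over control.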

For series [9], the system named is Mus musculus. As to the kind of experiment: Hepatoprotective activity against APAP-induced liver injury in C57BL/6 mouse assessed as decrease in APAP-induced cell necrosis administered ip for 7 consecutive days followed by APAP challenge 1 hr post last compound dose and measured after 24 hrs by hematoxylin/eosin staining based assay. Format: functional, organism-based. The method in brief: as §2

Series [10] relates to Mus musculus. Nature of the series: In vivo activation of Nrf2 in APAP-induced liver injury in C57BL/6 mouse assessed as increase in NQO1 mRNA expression level administered ip for 7 consecutive days followed by APAP challenge 1 hr post last compound dose and measured after 24 hrs by qRT-PCR analysis. Format: functional, organism-based. The method in brief: as §2
The subject of a further series is HepG2. Nature of the series: Cytotoxicity against human HepG2 cells at 80 uM after 24 hrs by MTT assay. Format: cell-based. As to conditions: hepg2, 24 h.
The subject of series [11] is Mus musculus. As to the kind of experiment: Hepatoprotective activity against APAP-induced liver injury in C57BL/6 mouse assessed as reduction in serum ALT levels administered ip for 7 consecutive days followed by APAP challenge 1 hr post last compound dose and measured after 24 hrs. Format: functional, organism-based. The method in brief:
as §2

For series [12], the target named is T1, Nuclear factor erythroid 2-related factor 2 (Homo sapiens). Nature of the series: Activation of Nrf2 in human LO2 cells assessed as increase in GCLC mRNA expression level by qRT-PCR analysis. The series is classed as cell-based. An outline of the steps: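 LO2 cells in DMEM with 10% FBS were exposed to 0, 2.5, 5, 10, 20 or 40 μM compound for 12 h. Transcripts measured by qRT-PCR: 40 cycles of 95 °C for 5 s and 60 °C for 30 s. Normalized to GAPDH and expressed as fold over the untreated control. Mean ± SD, n = 3.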

Series [13] concerns L02. As to the kind of experiment: Hepatoprotective activity against APAP-induced cell injury in human LO2 cells assessed as increase in cell viability pretreated for 24 hrs followed by APAP treatment measured after 24 hrs by MTT assay. The series is classed as functional, cell-based. The method in brief:
as §3

For series [14], the target named is T1, Nuclear factor erythroid 2-related factor 2 (Homo sapiens). Nature of the series: Induction of Nrf2 nuclear translocation in human LO2 cells assessed as Nrf2 binding to antioxidant response element after 12 hrs by DAPI staining based immunofluorescence assay. The series is classed as cell-based. The method in brief: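 LO2 cells grown on coverslips for 24 h, then treated 12 h with compound (5 or 20 μM); 80 μM tBHQ served as reference. Cells fixed, probed with anti-Nrf2 and a DyLight 488 anti-rabbit secondary, nuclei stained with DAPI. Imaged by confocal microscopy.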

Turning to `Cc1ccc(-c2noc(-c3ccc(F)c(F)c3)n2)cn1`, the Activity is 48.7 in series [1]; “Dose-dependent effect” in the series with Mus musculus [2]; 3.46 in series [3]; “Dose-dependent effect” in the series on Mus musculus [4]; 2.75 in series [5]; 80% with L02 [7]. In addition, the Activity entry was “Dose-dependent effect” in the series on Mus musculus [9]; “Dose-dependent effect” with Mus musculus [10]; “Non-Toxic” in the series on HepG2; “Dose-dependent effect” with Mus musculus [11]; “Dose-dependent effect” in series [12]; “Dose-dependent effect” in the series with L02 [13]. For the same compound, in series [14], the Activity entry was “Dose-dependent effect”. Besides, the result (in the series on Mus musculus [6]; in [8]) was Active.

For the origin of these results see ChEMBL document CHEMBL4265908, “Structure-activity and structure-property relationships of novel Nrf2 activators with a 1,2,4-oxadiazole core and their therapeutic effects on acetaminophen (APAP)-induced acute liver injury” (Eur J Med Chem, 2018).
